ChEMBL document CHEMBL1155306, “Inhibitors of HIV-1 attachment. Part 3: A preliminary survey of the effect of structural variation of the benzamide moiety on antiviral activity” (Bioorg Med Chem Lett, 2009)
pEC50: −log10 of the molar value.

Legend:
[1] = Cytotoxicity against human HeLa67 cell after 3 days by XTT assay; type: cell-based; settings: HeLa67 cells
How it was run: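 HeLa67 cells treated in parallel with the antiviral assay. Viability read by XTT three days after compound addition. Values are means of two or more experiments unless noted otherwise.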

[2] = system: Human immunodeficiency virus 1; experiment: Antiviral activity against HIV1 infected human HeLa67 cells coexpressing JRFL-LUCENV after 3 days by luciferase reporter assay; type: functional, organism-based; settings: Human immunodeficiency virus 1, HeLa67, 72 h
How it was run: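 JRFL-Luc ΔEnv pseudotyped virus, titered by serial dilution on HeLa67 cells (CD4+/CCR5+). Fourfold serial dilutions of compound added to infected cells at the time of infection. Luciferase activity read after three days and compared with no-compound controls to derive EC50. Values are means of two or more experiments.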

Row | SMILES | CC50 at 72 h [1] | pEC50 [2]
1 | O=C(C(=O)N1CCN(C(=O)c2cscn2)CC1)c1c[nH]c2cccc(F)c12 | > 250 µM | 8.06
2 | O=C(C(=O)N1CCN(C(=O)c2ccccc2Cl)CC1)c1c[nH]c2ccccc12 | > 300 µM | 4.46
3 | CN(C)c1ccccc1C(=O)N1CCN(C(=O)C(=O)c2c[nH]c3ccccc23)CC1 | 89 µM | < 6.30
4 | Cc1ccncc1C(=O)N1CCN(C(=O)C(=O)c2c[nH]c3ccccc23)CC1 | > 300 µM | 4.06
5 | O=C(C(=O)N1CCN(C(=O)c2ccccc2F)CC1)c1c[nH]c2ccccc12 | 101 µM | 6.41
6 | O=C(C(=O)N1CCN(C(=O)CC2CCCCC2)CC1)c1c[nH]c2ccccc12 | 158 µM | < 4.00
7 | O=C(C(=O)N1CCN(C(=O)c2ccccc2)CC1)c1c[nH]c2cccc(F)c12 | > 300 µM | –
8 | O=C(C(=O)N1CCN(C(=O)c2cc(F)c(F)c(F)c2)CC1)c1c[nH]c2ccccc12 | > 300 µM | 4.26
9 | O=C(C(=O)N1CCN(C(=O)c2c(F)cccc2F)CC1)c1c[nH]c2ccccc12 | > 300 µM | 5.17
10 | COc1cccc(C(=O)N2CCN(C(=O)C(=O)c3c[nH]c4ccccc34)CC2)c1 | > 300 µM | < 4.25
11 | O=C(C(=O)N1CCN(C(=O)c2ccncc2)CC1)c1c[nH]c2cccc(F)c12 | > 205 µM | 7.63
12 | O=C(C(=O)N1CCN(C(=O)c2ccco2)CC1)c1c[nH]c2cccc(F)c12 | > 300 µM | 8.27
13 | O=C(C(=O)N1CCN(C(=O)c2sccc2Cl)CC1)c1c[nH]c2cccc(F)c12 | 50.5 µM | 7.92
14 | O=C(C(=O)N1CCN(C(=O)c2c[nH]cn2)CC1)c1c[nH]c2cccc(F)c12 | > 300 µM | 5.91
15 | CN(C)c1cccc(C(=O)N2CCN(C(=O)C(=O)c3c[nH]c4ccccc34)CC2)c1 | 230 µM | < 6.30
16 | O=C(C(=O)N1CCN(C(=O)c2cccs2)CC1)c1c[nH]c2cccc(F)c12 | > 300 µM | 9.15
17 | O=C(C(=O)N1CCN(C(=O)c2sccc2Br)CC1)c1c[nH]c2cccc(F)c12 | 69.7 µM | 8.49
18 | O=C(C(=O)N1CCN(C(=O)c2ccc(Cl)cc2Cl)CC1)c1c[nH]c2ccccc12 | 111 µM | 4.43
19 | O=C(C(=O)N1CCN(C(=O)c2cccc(Cl)c2Cl)CC1)c1c[nH]c2ccccc12 | 235 µM | 4.74
20 | O=C(C(=O)N1CCN(C(=O)Cc2ccccc2)CC1)c1c[nH]c2ccccc12 | > 300 µM | < 4.00

Row | SMILES | CC50 at 72 h [1] | pEC50 [2]
21 | O=C(C(=O)N1CCN(C(=O)c2c(F)cc(F)cc2F)CC1)c1c[nH]c2ccccc12 | > 300 µM | < 4.27
22 | O=C(C(=O)N1CCN(C(=O)c2cc[nH]n2)CC1)c1c[nH]c2cccc(F)c12 | > 300 µM | 7.14
23 | O=C(C(=O)N1CCN(C(=O)c2ccsc2)CC1)c1c[nH]c2cccc(F)c12 | > 300 µM | 9.40
24 | O=C(C(=O)N1CCN(C(=O)c2ccc(F)cc2)CC1)c1c[nH]c2ccccc12 | 280 µM | 5.05
25 | O=C(C(=O)N1CCN(C(=O)c2ccno2)CC1)c1c[nH]c2cccc(F)c12 | > 300 µM | 6.81
26 | O=C(C(=O)N1CCN(C(=O)Cc2ccccc2)CC1)c1c[nH]c2cccc(F)c12 | > 300 µM | < 4.30
27 | O=C(C(=O)N1CCN(C(=O)c2ccoc2)CC1)c1c[nH]c2cccc(F)c12 | > 300 µM | 7.69
28 | CC(C)(C)c1ccc(C(=O)N2CCN(C(=O)C(=O)c3c[nH]c4ccccc34)CC2)cc1 | 31 µM | 5.05
29 | Cc1nc(C(=O)N2CCN(C(=O)C(=O)c3c[nH]c4cccc(F)c34)CC2)cs1 | > 300 µM | 7.64
30 | CN(C)c1ccc(C(=O)N2CCN(C(=O)C(=O)c3c[nH]c4ccccc34)CC2)cc1 | > 300 µM | < 4.00
31 | O=C(C(=O)N1CCN(C(=O)c2cc(F)c(F)c(F)c2F)CC1)c1c[nH]c2ccccc12 | > 300 µM | < 4.00
32 | O=C(C(=O)N1CCN(C(=O)c2ccc(O)cc2)CC1)c1c[nH]c2ccccc12 | 136 µM | 5.60
33 | O=C(C(=O)N1CCN(C(=O)c2cccnc2)CC1)c1c[nH]c2ccccc12 | > 300 µM | 5.38
34 | COc1ccc(C(=O)N2CCN(C(=O)C(=O)c3c[nH]c4ccccc34)CC2)cc1 | 129 µM | 4.52
35 | O=C(C(=O)N1CCN(C(=O)c2ccccc2Br)CC1)c1c[nH]c2ccccc12 | > 300 µM | 4.98
36 | COc1ccccc1C(=O)N1CCN(C(=O)C(=O)c2c[nH]c3ccccc23)CC1 | > 300 µM | < 5.00
37 | N#Cc1ccoc1C(=O)N1CCN(C(=O)C(=O)c2c[nH]c3cccc(F)c23)CC1 | 187 µM | 8.15
38 | O=C(C(=O)N1CCN(C(=O)c2occc2Cl)CC1)c1c[nH]c2cccc(F)c12 | 250 µM | 8.51
39 | O=C(C(=O)N1CCN(C(=O)C2CCCCC2)CC1)c1c[nH]c2ccccc12 | > 300 µM | 5.46
40 | O=C(C(=O)N1CCN(C(=O)c2cccc(Br)c2)CC1)c1c[nH]c2ccccc12 | 76 µM | 5.17

Row | SMILES | CC50 at 72 h [1] | pEC50 [2]
41 | Cc1ccc(C(=O)N2CCN(C(=O)C(=O)c3c[nH]c4ccccc34)CC2)cc1 | > 99 µM | 5.08
42 | O=C(C(=O)N1CCN(C(=O)c2ccccn2)CC1)c1c[nH]c2ccccc12 | > 300 µM | 5.81
43 | O=C(C(=O)N1CCN(C(=O)c2ccccc2O)CC1)c1c[nH]c2ccccc12 | 194 µM | 5.44
44 | CCCc1ccc(C(=O)N2CCN(C(=O)C(=O)c3c[nH]c4ccccc34)CC2)cc1 | 48 µM | 4.09
45 | O=C(C(=O)N1CCN(C(=O)c2ccc(F)cc2F)CC1)c1c[nH]c2ccccc12 | > 300 µM | 5.22
46 | O=C(C(=O)N1CCN(C(=O)c2cccc3ccccc23)CC1)c1c[nH]c2ccccc12 | > 300 µM | < 4.00
47 | O=C(C(=O)N1CCN(C(=O)c2ccc(F)c(F)c2)CC1)c1c[nH]c2ccccc12 | > 300 µM | 5.08
48 | O=C(C(=O)N1CCN(C(=O)c2occc2Br)CC1)c1c[nH]c2cccc(F)c12 | 236 µM | 8.85
49 | O=C(C(=O)N1CCN(C(=O)c2cccc(Cl)c2F)CC1)c1c[nH]c2ccccc12 | > 300 µM | 5.46
50 | O=C(C(=O)N1CCN(C(=O)c2cccnc2)CC1)c1c[nH]c2cccc(F)c12 | > 300 µM | 6.81
51 | O=C(C(=O)N1CCN(C(=O)c2cc(F)c(F)cc2F)CC1)c1c[nH]c2ccccc12 | > 300 µM | 4.44
52 | O=C(C(=O)N1CCN(C(=O)c2cccc(F)c2)CC1)c1c[nH]c2ccccc12 | 200 µM | 5.56
53 | O=C(C(=O)N1CCN(C(=O)c2ccccn2)CC1)c1c[nH]c2cccc(F)c12 | > 300 µM | 8.35
54 | Cc1ccsc1C(=O)N1CCN(C(=O)C(=O)c2c[nH]c3cccc(F)c23)CC1 | 260 µM | 7.76
55 | O=C(C(=O)N1CCN(C(=O)c2cccc(Cl)c2)CC1)c1c[nH]c2ccccc12 | 117 µM | 4.76
56 | O=C(C(=O)N1CCN(C(=O)c2ccc(Cl)c(Cl)c2)CC1)c1c[nH]c2ccccc12 | 123 µM | 4.84
57 | O=C(C(=O)N1CCN(C(=O)c2ccc(Br)cc2)CC1)c1c[nH]c2ccccc12 | > 240 µM | 4.52
58 | O=C(C(=O)N1CCN(C(=O)c2ccc(Cl)cc2)CC1)c1c[nH]c2ccccc12 | 92 µM | 4.18
